Ec RNAP inh – E. coli RNAP inhibitors, biochemical; DNA-directed RNA polymerase subunit beta (Escherichia coli (strain K12)), P0A8V2; E. coli RNA polymerase, fluorescence transcription assay; inhibition, %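 (tested at 10 µM)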; 62,000 tested, 0.2% active; in the data active = inhibition above about 20%;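 note: 0% = enzyme without compound and 100% = no enzyme blank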
MMP-13 inhibitor – human MMP13 inhibitors, primary screen, biochemical, FRET peptide cleavage; MMP-13 fTHP FRET cleavage, Mca fluorescence; inhibition, % at 4 µM; 65,000 tested, 0.07% active; AID 570, 2006;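 active = inhibition above the mean of compound-free control plate wells plus 3 SD, cut at about 14% in these data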;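 note: 0% = DMSO wells and 100% = wells with reference MMP-13 inhibitor after basal subtraction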
tolC growth inh – growth inhibitors of E. coli tolC mutant, primary screen, strain BW25113 ΔtolC::kan, 384-well; growth inhibition, % at 10 µM (by protocol); OD615; 65,000 tested, 2.2% active;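 active = growth inhibition at or above a cutoff equal to the mean over every tested compound plus 3 SD, cut at about 60% in these data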;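 note: growth measured after 20 h incubation at 37 °C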
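Assay system: tolC-deleted E. coli BW25113. Medium: kanamycin-containing LB broth (50 µg/mL). Dosing: 10 µM final, single dose. Timing: bacterial growth with compound for 20 h at 37 °C. Detection: A615 absorbance measurement. Read-out basis: growth inhibition in percent.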
AP ELISA ortho – alternative complement pathway inhibitors, primary screen, biochemical, ELISA, human serum, orthogonally pooled compounds; LPS-coated ELISA, C3 deposition; tested in compound mixtures; inhibition, % at 5 µM; 62,000 tested, 0.08% active;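 active = inhibition above 30% in each of the two pooled mixtures holding the compound, so the lower value exceeds 30%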;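 note: 0% = serum in Mg-EGTA without compound and 100% = EDTA serum blank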
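Test system: human serum complement alternative pathway, C3 deposition onto LPS / Medium: Mg2+-EGTA GVB++ buffer containing human serum at 1:15 dilution / Probe or stimulus: Plate-bound LPS / Times: 1 h at 37 °C / Signal: ELISA with HRP anti-human C3 antibody, TMB substrate, absorbance 450 nm / Measure: percent inhibition / Repeats: two pool placements per compound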
E coli WT exp – growth inhibitors of wild-type E. coli, primary screen, strain BW25113, expanded library, OD600 | OD600 absorbance | 98,000 tested, 0.15% active | growth inhibition, % at 100 µM;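 active = growth inhibition above about 50% at one test dose, limit read from the data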;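 note: growth measured after 20 h incubation at 37 °C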
HePTP inhibitor – inhibitors of human HePTP phosphatase, primary screen, biochemical, absorbance, leukemia target. recombinant HePTP phosphatase activity, OD absorbance. inhibition, % at 20 µM. 110,000 tested, 0.64% active; in the data active = inhibition above about 50%;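 note: plate controls were vehicle for no effect and reference inhibitor for full effect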
Target sequence (P35236 whole entry, looked up): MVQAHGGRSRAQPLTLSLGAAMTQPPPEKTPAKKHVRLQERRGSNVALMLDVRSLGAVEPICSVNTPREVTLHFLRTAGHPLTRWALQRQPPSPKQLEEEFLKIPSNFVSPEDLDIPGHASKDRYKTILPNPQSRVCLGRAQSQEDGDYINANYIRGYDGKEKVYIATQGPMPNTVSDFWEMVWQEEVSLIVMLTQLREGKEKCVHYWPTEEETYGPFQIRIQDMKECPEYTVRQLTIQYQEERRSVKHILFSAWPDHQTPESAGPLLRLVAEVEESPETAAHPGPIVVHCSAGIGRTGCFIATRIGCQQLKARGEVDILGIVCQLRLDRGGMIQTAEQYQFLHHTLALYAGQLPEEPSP
* hit, by the source's call; · = no result given. Only a selection was taken, and hits are over-represented in it overall.

SMILES | Ec RNAP inh | MMP-13 inhibitor | tolC growth inh | AP ELISA ortho | E coli WT exp | HePTP inhibitor
CCCCN(CCCC)S(=O)(=O)c1ccc(C(=O)Nc2nnc(COC)o2)cc1 | 6 | -2 | 97* | 11 | 5 | 9
COc1ccccc1CC(=O)Nc1cc([N+](=O)[O-])ccc1C | · | · | · | · | · | 6
Cc1cc(C)nc(N2CCN(c3nc(C)nc4c3oc3ccccc34)CC2)n1 | 6 | 3 | · | -6 | · | -9
COc1ccc(S(=O)(=O)N2CCN(CCN3C(=O)c4cccc5cccc(c45)C3=O)CC2)cc1[N+](=O)[O-] | · | · | · | · | · | 8
O=C1NC(=S)N(c2ccccc2F)C(=O)/C1=C/c1ccc(OCc2cccc(C(=O)O)c2)cc1 | · | · | · | · | · | 102*
COc1ccc(N2C(=O)NC(=O)/C(=C/c3ccc(Sc4ccc(C)cc4)o3)C2=O)cc1 | · | · | · | · | · | -22
O=C1NN(c2ccc(I)cc2)C(=O)/C1=C\c1ccccc1O | · | · | · | · | · | 92*
Cc1csc(NC(=O)c2cccn2C)n1 | · | · | · | · | 0 | ·
Cc1ccc(N(CC(=O)O)S(=O)(=O)c2ccc(F)cc2)cc1 | · | · | · | · | · | 4
CCOC(=O)c1cn(CC)c2cc(N3CCOCC3)c(F)cc2c1=O | 4 | -11 | 100* | 2 | 22 | 6
CC(CNC(=O)C(c1ccccc1)c1ccccc1)c1ccccc1 (stereo unspecified) | · | · | · | · | · | 9
CCOC(=O)c1c(NS(=O)(=O)c2cccc(OC)c2)sc2c1CCC2 | 0 | 1 | 79* | -4 | 8 | 8
Cc1ccc2nc(NC(=O)CN(C)S(=O)(=O)c3ccc(Br)s3)sc2c1 | -5 | 3 | 81* | 10 | -10 | 5
O=C(CSc1nc2ccccc2o1)Nc1nc2ccccc2s1 | 10 | 1 | 33 | 33 | -4 | 2
COc1ccc(-n2c(COc3ccc4ccccc4c3)nnc2SCC(=O)NCc2ccco2)cc1 | · | · | · | · | -32 | ·
CCOc1ccc(-c2nnc(NC(=O)c3ccc(OCC(C)C)c(OC)c3)o2)cc1 | 4 | 0 | 100* | 11 | 9 | 16
CC1(C)CC(=O)c2c(nc(SC3C=CCCC3)c(C#N)c2-c2ccccc2)C1 (stereo unspecified) | · | · | · | · | · | -19
CCCOc1ccc(C2C(C(=O)c3ccc(C)o3)=C(O)C(=O)N2Cc2cccnc2)cc1 (stereo unspecified) | 6 | -1 | 67* | 14 | · | 13
N/C(=N/O)c1nc(N2CCCC2)nc(N(c2ccccc2)c2ccccc2)n1 | 6 | 3 | 72* | 1 | -12 | 11
CC(NC(=O)c1cccc(Cl)c1)c1ccccc1 (stereo unspecified) | · | · | · | · | · | 6
COc1ccc(CCNC(=O)/C=C/c2ccc([N+](=O)[O-])cc2)cc1 | · | · | · | · | · | 75*
O=C1NN(c2ccc(I)cc2)C(=O)/C1=C\c1ccc(F)cc1 | · | · | · | · | · | 104*
N#Cc1c(NC(=O)c2ccc(Cn3cc(Br)cn3)o2)sc2c1CCCCCC2 | 1 | 2 | 61* | 13 | -16 | 9
Cc1ccccc1NS(=O)(=O)c1cccc(S(=O)(=O)c2ccc(Cl)cc2)c1 | · | · | · | · | · | 3
COC(=O)c1c(NC(=O)c2ccc(C)o2)sc2c1CCCCC2 | -3 | -23 | 63* | -5 | 8 | -2
SMILES | Ec RNAP inh | MMP-13 inhibitor | tolC growth inh | AP ELISA ortho | E coli WT exp | HePTP inhibitor
CC1=CC(C)(C)N(C(=O)c2ccccc2)c2ccc(C)cc21 | · | · | · | · | 3 | ·
Cc1cc(C)n(C(C[N+](=O)[O-])c2ccc(Cl)cc2)n1 (stereo unspecified) | · | · | · | · | 100* | ·
COc1ccc(C(=O)Nn2cnc3scc(-c4cccs4)c3c2=O)c(O)c1 | 8 | -1 | 75* | -6 | -5 | -4
CCC1=NC(C(F)(F)F)(C(F)(F)F)N=C(N2CCCCC2)O1 | · | · | · | · | · | -10
COC(=O)CN1C(=O)/C(=C\c2ccc([N+](=O)[O-])cc2)SC1=S | · | · | · | · | · | 6
Cc1cccc(-c2cc(NC(=O)c3ccc(Cl)cc3Cl)n[nH]2)c1 | · | · | · | · | · | -4
C=C(C)COc1ccc(-c2n[nH]c(C)c2Oc2ccccc2OC)c(O)c1 | 6 | 0 | 88* | -5 | 9 | -2
Cc1c(Cl)cccc1NC(=O)C(=O)NCCC(C)C | · | · | · | · | · | 7
O=C(Nc1nc2ccccc2n1CCOc1ccccc1)c1ccccc1F | · | · | · | · | · | -13
O=C(COc1ccc(Cl)cc1)Nc1nnc(-c2ccc3c(c2)CCCC3)o1 | 6 | 2 | 100* | 4 | -8 | -7
COc1cc2c(C)nc3c(c(C)nn3C)c2cc1OC | · | · | · | · | · | 0
Cc1ccc(-c2nc3cc(Cl)ccc3o2)cc1NC(=O)C(Cl)(Cl)Cl | · | · | · | · | · | 53*
CCCCc1c(O)nc(N2CCN(Cc3ccccc3)CC2)[nH]c1=O | 43* | 3 | -5 | 7 | 0 | 5
COc1ccc(-c2[nH]ncc2-c2cnn(-c3ccccc3)c2)c(O)c1 | 7 | · | 93* | 5 | 1 | 1
O=C(N1CCN(c2ccccc2F)CC1)C12CC3CC(CC(C3)C1)C2 | 6 | -2 | 89* | 19 | 10 | 9
Cc1ccc(NC(=O)c2ccccc2O)cc1 | 3 | -3 | 92* | 9 | 43 | 3
CCOC(=O)N1CCN(S(=O)(=O)c2ccc(OCC)c3ccccc23)CC1 | 3 | -4 | 65* | 22 | -13 | 5
CC1=C(C(=O)OCC(C)C)C(c2ccsc2)NC(=O)N1 (stereo unspecified) | · | · | · | · | -11 | ·
COC(=O)c1sccc1NC(=O)c1cc(-c2ccc(OC)cc2OC)nc2ccccc12 | · | · | · | · | · | 9
CCOC(=O)CSC1=C(C#N)C(c2ccccc2)C(C(C)=O)=C(C)N1 (stereo unspecified) | 0 | -7 | 41 | 20 | 5 | 8
O=C1NC(=O)/C(=C/c2ccc(-c3ccc(O)c(C(=O)O)c3)o2)S1 | · | · | · | · | · | 102*
CCC(C(=O)Nc1cc([N+](=O)[O-])ccc1OC)c1ccccc1 (stereo unspecified) | · | · | · | · | · | 5
COc1ccc(/C=N/NC(=O)c2ccncc2)cc1Br | · | · | · | · | · | -7
Cc1cc(C(=O)OCC(=O)c2ccc(Br)s2)c(C)o1 | 5 | -7 | 20 | 10 | -1 | 5
Cc1c(NC(=O)c2nn3c(C(F)(F)F)c4c(nc3c2Cl)-c2ccccc2CC4)c(=O)n(-c2ccccc2)n1C | · | · | · | · | · | -13
CCOc1ccc(S(=O)(=O)Nc2cc(Cl)ccc2O)cc1 | 5 | 3 | 67* | 9 | 33 | 3
C=CCn1c(NC(C)c2cc(Cl)ccc2O)nc2ccccc21 (stereo unspecified) | 0 | -8 | 100* | 27 | 4 | -4

Screening data as filed in PubChem BioAssay.
